# ChEMBL document CHEMBL3045178, “Metabolites from Aspergillus fumigatus, an endophytic fungus associated with Melia azedarach, and their antifungal, antifeedant, and toxic activities” (J Agric Food Chem, 2012)
# How the values were obtained:
# [1] = Toxicity in Artemia salina (brine shrimp) […]; type: organism-based; conditions: in vivo
# [2] = system: Alternaria solani; experiment: Antifungal activity against Alternaria solani at 28 degC after 48 hr microbroth dilution method; type: functional
# In short: (§1)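 Plant-pathogenic fungi isolated from infected plant organs. Fungi grown 18 h in PD medium at 28 ± 0.5 °C and 150 rpm, then diluted to about 1 × 10^6 CFU in PD medium. Compounds at 2 mg/mL DMSO stock, serially diluted in triplicate in PD medium in 96-well plates before the fungal suspension was added. DMSO served as negative control. After 48 h at 28 ± 0.5 °C, MIC taken as the lowest concentration with no visible growth.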
# [3] = system: Alternaria alternata; experiment: Antifungal activity against Alternaria alternata at 28 degC after 48 hr microbroth dilution method; type: functional; in short: as §1
# [4] = system: Colletotrichum gloeosporioides; experiment: Antifungal activity against Colletotrichum gloeosporioides at 28 degC after 48 hr microbroth dilution method; type: functional; in short: as §1
# [5] = system: Fusarium solani; experiment: Antifungal activity against Fusarium solani at 28 degC after 48 hr microbroth dilution method; type: functional; in short: as §1
# [6] = system: Fusarium oxysporum f. sp. niveum; experiment: Antifungal activity against Fusarium oxysporum f. sp. niveum at 28 degC after 48 hr microbroth dilution method; type: functional; in short: as §1
# [7] = system: Fusarium oxysporum f. sp. vasinfectum; experiment: Antifungal activity against Fusarium oxysporum f. sp. vasinfectum at 28 degC after 48 hr microbroth dilution method; type: functional; in short: as §1
# [8] = system: Fusarium graminearum; experiment: Antifungal activity against Fusarium graminearum at 28 degC after 48 hr microbroth dilution method; type: functional
# In short: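 Microbroth dilution in PD medium. Fungi were grown 18 h at 28 ± 0.5 °C and 150 rpm, then diluted to about 1 × 10^6 CFU. Compounds (2 mg/mL DMSO stock) were serially diluted in triplicate and fungal suspension added. Incubated 48 h at 28 ± 0.5 °C. MIC was the lowest concentration with no visible growth. Controls: DMSO, carbendazim, hymexazol.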
# [9] = system: Botrytis cinerea; experiment: Antifungal activity against Botryotinia fuckeliana at 28 degC after 48 hr microbroth dilution method; type: functional; in short: as §1
# [10] = system: Mythimna separata; experiment: Antifeedant activity against Mythimna separata (Oriental armyworm) larvae assessed as antifeedant index by area of the leaf consumed; type: functional; parameters: concentration or dose not given beside the values
# In short: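 Positive control prepared at 10 mg/mL in acetone; leaves treated with acetone alone served as control. Ten treated leaves and 10 larvae per Petri dish lined with moistened filter paper. Held at 25 ± 2 °C, 12L:12D, 65−80% rh. Leaf area consumed recorded after 48 h. AFI = (C − T)/C × 100%, from control and treated areas consumed. Three repetitions.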
Structure (SMILES),LC50 [1],MIC [2],MIC [3],MIC [4],MIC [5],MIC [6],MIC [7],MIC [8],MIC [9],AFI [10]
C[C@@H]1NC(=O)[C@@H]2CCCN2C1=O,> 100 µg/mL,–,–,–,–,–,–,–,–,–
O=C1CNC(=O)[C@H](Cc2ccccc2)N1,> 100 µg/mL,–,–,–,–,–,–,–,–,–
C[C@@H]1NC(=O)[C@H]2CCCN2C1=O,> 100 µg/mL,–,–,–,–,–,–,–,–,–
O=C1N[C@@H](CO)C(=O)N2CCC[C@@H]12,> 100 µg/mL,–,–,–,–,–,–,–,–,–
O=C1N[C@@H](CO)C(=O)N2C[C@H](O)C[C@@H]12,> 100 µg/mL,–,–,–,–,–,–,–,–,–
CC(C)C[C@@H]1NC(=O)[C@@H]2CC(O)CN2C1=O (stereo not given in full),> 100 µg/mL,–,–,–,–,–,–,–,–,–
O=C1N[C@@H](Cc2ccccc2)C(=O)N2C[C@H](O)C[C@H]12,> 100 µg/mL,–,–,–,–,–,–,–,–,–
C[C@@H]1NC(=O)CNC1=O,> 100 µg/mL,–,–,–,–,–,–,–,–,–
COc1ccc2c3c([nH]c2c1)[C@H](CC(C)(C)O)N1C(=O)[C@@H]2CCCN2C(=O)[C@@]1(O)[C@H]3O,73.2 µg/mL,25 µg/mL,25 µg/mL,25 µg/mL,50 µg/mL,25 µg/mL,50 µg/mL,25 µg/mL,25 µg/mL,–
COc1ccc2c3c([nH]c2c1)[C@H](CC(C)(C)O)N1C(=O)[C@@H]2CCCN2C(=O)[C@@]1(O)[C@H]3OC,60.7 µg/mL,6.25 µg/mL,6.25 µg/mL,6.25 µg/mL,25 µg/mL,12.5 µg/mL,25 µg/mL,6.25 µg/mL,6.25 µg/mL,–
COc1ccc2c(c1)N[C@@]1(C2=O)[C@H](C=C(C)C)N2C(=O)[C@@H]3CCCN3C(=O)[C@]2(O)[C@H]1O,> 100 µg/mL,–,–,–,–,–,–,–,–,5%
O=C1[C@@H]2C[C@@H](O)CN2C(=O)[C@@H]2CCCN12,> 100 µg/mL,–,–,–,–,–,–,–,–,–
C[C@@H]1NC(=O)[C@@H]2C[C@@H](O)CN2C1=O,66.1 µg/mL,–,–,–,–,–,–,–,–,–
O=C1C[C@@H](O)[C@H](O)c2cccc(O)c21 (relative stereo),> 100 µg/mL,–,–,–,–,–,–,–,–,–
O=C1C[C@@H](O)[C@@H](O)c2cccc(O)c21 (relative stereo),> 100 µg/mL,–,–,–,–,–,–,–,–,–
C[C@@H]1N[C@H]2N(C1=O)c1ccccc1[C@@]2(O)C[C@@H]1C(=O)N[C@](C)(O)c2nc3ccccc3c(=O)n21 [3-HYDROXYFUMIQUINAZOLINE A],80.8 µg/mL,12.5 µg/mL,12.5 µg/mL,12.5 µg/mL,100 µg/mL,50 µg/mL,50 µg/mL,12.5 µg/mL,12.5 µg/mL,7.5%
"O=C1CCC(O)c2cccc(O)c21 (stereo not given) [4,8-DIHYDROXY-1-TETRALONE]",52.7 µg/mL,12.5 µg/mL,12.5 µg/mL,12.5 µg/mL,50 µg/mL,25 µg/mL,50 µg/mL,12.5 µg/mL,12.5 µg/mL,–
O=C1N[C@@H](Cc2c[nH]c3ccccc23)C(=O)N2CCC[C@@H]12 [BREVIANAMIDE F],83.7 µg/mL,–,–,–,–,–,–,–,–,–
COC(=O)Nc1nc2ccccc2[nH]1 [CARBENDAZIM],–,12.5 µg/mL,6.25 µg/mL,6.25 µg/mL,25 µg/mL,12.5 µg/mL,25 µg/mL,6.25 µg/mL,12.5 µg/mL,–

Structure (SMILES),LC50 [1],MIC [2],MIC [3],MIC [4],MIC [5],MIC [6],MIC [7],MIC [8],MIC [9],AFI [10]
O=C1NCC(=O)N2CCC[C@@H]12 [CYCLO(PROLYLGLYCYL)],> 100 µg/mL,–,–,–,–,–,–,–,–,–
COc1ccc2c3c([nH]c2c1)[C@H](C=C(C)C)N1C(=O)[C@@H]2CCCN2C(=O)[C@@]1(O)[C@H]3OC [CYCLOTRYPROSTATIN B],37.9 µg/mL,12.5 µg/mL,12.5 µg/mL,12.5 µg/mL,25 µg/mL,12.5 µg/mL,25 µg/mL,12.5 µg/mL,12.5 µg/mL,–
C[C@@H]1CN(C)[C@@H]2Cc3c[nH]c4cccc(c34)[C@H]2[C@H]1O [FUMIGACLAVINE B],> 100 µg/mL,–,–,–,–,–,–,–,–,–
C[C@@H]1N[C@H]2N(C1=O)c1ccccc1[C@@]2(O)C[C@@H]1C(=O)N[C@@H](C)c2nc3ccccc3c(=O)n21 [FUMIQUINAZOLINE A],39.7 µg/mL,12.5 µg/mL,12.5 µg/mL,12.5 µg/mL,50 µg/mL,25 µg/mL,50 µg/mL,12.5 µg/mL,12.5 µg/mL,45%
C[C@H]1C(=O)N2c3ccccc3[C@@]3(O)C[C@@H]4C(=O)N[C@](C)(c5nc6ccccc6c(=O)n54)N1[C@@H]23 [FUMIQUINAZOLINE D],> 100 µg/mL,25 µg/mL,25 µg/mL,25 µg/mL,> 100 µg/mL,50 µg/mL,50 µg/mL,25 µg/mL,25 µg/mL,10%
C[C@@H]1NC(=O)[C@@H](Cc2c[nH]c3ccccc23)n2c1nc1ccccc1c2=O [FUMIQUINAZOLINE F],55.3 µg/mL,25 µg/mL,12.5 µg/mL,12.5 µg/mL,50 µg/mL,25 µg/mL,50 µg/mL,12.5 µg/mL,12.5 µg/mL,30%
C[C@H]1NC(=O)[C@@H](Cc2c[nH]c3ccccc23)n2c1nc1ccccc1c2=O [FUMIQUINAZOLINE G],78.8 µg/mL,25 µg/mL,12.5 µg/mL,12.5 µg/mL,50 µg/mL,50 µg/mL,50 µg/mL,12.5 µg/mL,12.5 µg/mL,–
COc1ccc2c3c([nH]c2c1)[C@H](C=C(C)C)N1C(=O)[C@@H]2CCCN2C(=O)[C@@H]1C3 [FUMITREMORGIN],40.5 µg/mL,25 µg/mL,12.5 µg/mL,12.5 µg/mL,50 µg/mL,25 µg/mL,50 µg/mL,12.5 µg/mL,12.5 µg/mL,15%
CC(=O)O[C@H]1C[C@@]2(C)[C@@H](CC[C@H]3[C@@]4(C)C=CC(=O)[C@@H](C)[C@@H]4[C@H](OC(C)=O)C(=O)[C@@]32C)/C1=C(\CCC=C(C)C)C(=O)O [HELVOLIC ACID],73.7 µg/mL,12.5 µg/mL,6.25 µg/mL,6.25 µg/mL,50 µg/mL,12.5 µg/mL,25 µg/mL,6.25 µg/mL,6.25 µg/mL,7.5%
Cc1cc(O)no1 [HYMEXAZOL],–,12.5 µg/mL,12.5 µg/mL,12.5 µg/mL,50 µg/mL,12.5 µg/mL,25 µg/mL,12.5 µg/mL,12.5 µg/mL,–
CC/C=C/[C@H](O)[C@H](O)C1=C(C)C(=O)[C@]2(O1)C(=O)N[C@@](OC)(C(=O)c1ccccc1)[C@H]2O [PSEUROTIN A1],> 100 µg/mL,–,–,–,–,–,–,–,–,–
CC/C=C\[C@H](O)[C@H](O)C1=C(C)C(=O)[C@]2(O1)C(=O)N[C@@](OC)(C(=O)c1ccccc1)[C@@H]2O [PSEUROTIN A],> 100 µg/mL,–,–,–,–,–,–,–,–,–
COc1ccc2c(c1)NC(=O)[C@@]21C=C2C(=O)N3CCC[C@H]3C(=O)N2[C@H]1C=C(C)C [SPIROTRYPROSTATIN B],> 100 µg/mL,–,–,–,–,–,–,–,–,–
CC(C)=CCc1cccc2c(C[C@@H]3NC(=O)[C@H](C)NC3=O)c[nH]c12 [TEREZINE D],> 100 µg/mL,–,–,–,–,–,–,–,–,–
CC(=O)O[C@@H]1C[C@H](O)[C@@]23CO[C@@H](O)[C@]1(C)[C@@H]2C[C@@H](O)[C@]1(C)[C@@H]3C(=O)[C@H](OC(C)=O)[C@@]2(C)[C@H](c3ccoc3)C[C@H]3O[C@]321 [TOOSENDANIN],< 1 µg/mL,–,–,–,–,–,–,–,–,97.5%
COc1ccc2c(C[C@@H]3NC(=O)[C@@H]4CCCN4C3=O)c(CC=C(C)C)[nH]c2c1 [TRYPROSTATIN A],44.8 µg/mL,–,–,–,–,–,–,–,–,–
C[C@@H]1C(=O)N2c3ccccc3[C@@]3(O)C[C@H](n4cnc5ccccc5c4=O)C(=O)N1[C@H]23 [TRYPTOQUIVALINE O],72.8 µg/mL,12.5 µg/mL,25 µg/mL,100 µg/mL,> 100 µg/mL,> 100 µg/mL,> 100 µg/mL,50 µg/mL,25 µg/mL,–
O=c1cc[nH]c(=O)[nH]1 [URACIL],> 100 µg/mL,–,–,–,–,–,–,–,–,–
COc1ccc2c3c4n(c2c1)[C@H](C=C(C)C)OOC(C)(C)C[C@@H]4N1C(=O)[C@@H]2CCCN2C(=O)[C@]1(O)[C@H]3O [VERRUCULOGEN],15.8 µg/mL,12.5 µg/mL,6.25 µg/mL,6.25 µg/mL,50 µg/mL,12.5 µg/mL,25 µg/mL,6.25 µg/mL,6.25 µg/mL,55%
